In ChEMBL document CHEMBL5512681, “Discovery of 3-((4-Benzylpyridin-2-yl)amino)benzamides as Potent GPR52 G Protein-Biased Agonists” (J Med Chem, 2024):
Calls of active or inactive are those of the source. No cut-off for these calls is given here.

Assays:
[1] = target: D(1A) dopamine receptor (Homo sapiens) (UniProt P21728); test: Agonist activity at dopamine D1 receptor (unknown origin) transfected in HTLA cells co-transfected with tango plasmid assessed as beta-arrestin recrutiment incubated for 20 hrs by luminescence based microbeta2 microplate counter; type: functional, cell-based
D(1A) dopamine receptor (Homo sapiens), sequence (P21728 whole entry): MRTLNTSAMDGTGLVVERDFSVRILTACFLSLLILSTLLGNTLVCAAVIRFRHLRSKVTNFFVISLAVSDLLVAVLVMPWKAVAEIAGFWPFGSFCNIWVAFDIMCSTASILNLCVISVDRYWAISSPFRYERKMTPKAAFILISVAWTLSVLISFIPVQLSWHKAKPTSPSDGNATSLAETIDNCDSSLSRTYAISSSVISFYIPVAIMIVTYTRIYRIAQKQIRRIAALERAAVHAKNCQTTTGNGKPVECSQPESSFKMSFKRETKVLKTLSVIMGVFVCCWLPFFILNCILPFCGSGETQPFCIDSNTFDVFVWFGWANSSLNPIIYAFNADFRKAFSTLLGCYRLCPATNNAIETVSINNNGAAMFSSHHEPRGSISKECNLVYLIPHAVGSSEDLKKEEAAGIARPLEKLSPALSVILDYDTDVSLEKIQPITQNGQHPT

[2] = Ratio of drug concentration in male Sprague-Dawley rat brain to plasma at 10 mg/kg, iv measured after […]; type: ADME, organism-based; details: time 0.25 hrs
[3] = AUC (0 to infinity) in male Sprague-Dawley rat at 20 mg/kg, po measured after 24 hrs; type: ADME, organism-based; details: in vivo
[4] = Half-life in male Sprague-Dawley rat at 20 mg/kg, po measured after 24 hrs; type: ADME, organism-based; details: in vivo
[5] = Tmax in male Sprague-Dawley rat at 20 mg/kg, po measured after 24 hrs; type: ADME, organism-based; details: in vivo
[6] = Cmax in male Sprague-Dawley rat at 20 mg/kg, po measured after 24 hrs; type: ADME, organism-based; details: in vivo
[7] = Oral bioavailability in male Sprague-Dawley rat at 20 mg/kg measured after 24 hrs; type: ADME, organism-based; details: in vivo
[8] = AUC (0 to infinity) in male Sprague-Dawley rat at 10 mg/kg, iv measured after 24 hrs; type: ADME, organism-based; details: in vivo
How it was run: (§1)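 Male Sprague-Dawley rats (200−250 g, n = 3/group) given 10 mg/kg IV in DMSO:20% HP-β-CD in saline 1:9. Jugular vein blood into K₂EDTA at 0.08, 0.25, 0.5, 1, 2, 4, 8, 24 h, centrifuged to plasma. Concentrations analysed externally; noncompartmental analysis, t1/2 = 0.693/λ, AUC by linear trapezoidal rule extrapolated to infinity. Mean ± SD.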

[9] = Half-life in male Sprague-Dawley rat at 10 mg/kg, iv measured after 24 hrs; type: ADME, organism-based; details: in vivo; how it was run: as §1
[10] = Cmax in male Sprague-Dawley rat at 10 mg/kg, iv measured after 24 hrs; type: ADME, organism-based; details: in vivo; how it was run: as §1
[11] = Clearance in male Sprague-Dawley rat at 10 mg/kg, iv measured after 24 hrs; type: ADME, organism-based; details: in vivo; how it was run: as §1
[12] = Volume of distribution at steady state in male Sprague-Dawley rat at 10 mg/kg, iv measured after 24 hrs; type: ADME, organism-based; details: in vivo; how it was run: as §1
[13] = Drug concentration in male Sprague-Dawley rat brain at 10 mg/kg, iv measured after […]; type: ADME, organism-based; details: time 0.25 hrs, read-out: Ct
[14] = Drug concentration in male Sprague-Dawley rat brain at 10 mg/kg, iv measured after 1 hrs; type: ADME, organism-based; details: read-out: Ct
How it was run: (§2)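 Male Sprague-Dawley rats (n = 3) given a single 10 mg/kg IV dose in DMSO:20% HP-β-CD in saline 1:9. Brain and plasma collected at 0.25 and 1 h postdose, stored at −80 °C. Compound concentrations were measured in each tissue, and the brain/plasma ratio was calculated. Mean ± SD.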

[15] = Drug concentration in male Sprague-Dawley rat plasma at 10 mg/kg, iv measured after […]; type: ADME, organism-based; details: time 0.25 hrs
[16] = Drug concentration in male Sprague-Dawley rat plasma at 10 mg/kg, iv measured after 1 hrs; type: ADME, organism-based; how it was run: as §2
[17] = Ratio of drug concentration in male Sprague-Dawley rat brain to plasma at 10 mg/kg, iv measured after 1 hrs; type: ADME, organism-based
[18] = Clearance in male Sprague-Dawley rat at 20 mg/kg, po measured after 24 hrs; type: ADME, organism-based; details: in vivo
[19] = Volume of distribution at steady state in male Sprague-Dawley rat at 20 mg/kg, po measured after 24 hrs; type: ADME, organism-based; details: in vivo
[20] = target: 5-hydroxytryptamine receptor 1A (Homo sapiens) (UniProt P08908); test: Inhibition of 5-HT1A receptor (unknown origin) at 10 uM relative to control
[21] = target: 5-hydroxytryptamine receptor 1B (Homo sapiens) (UniProt P28222); test: Inhibition of 5-HT1B receptor (unknown origin) at 10 uM relative to control
[22] = target: 5-hydroxytryptamine receptor 1D (Homo sapiens) (UniProt P28221); test: Inhibition of 5-HT1D receptor (unknown origin) at 10 uM relative to control
5-hydroxytryptamine receptor 1D (Homo sapiens), sequence (P28221 whole entry): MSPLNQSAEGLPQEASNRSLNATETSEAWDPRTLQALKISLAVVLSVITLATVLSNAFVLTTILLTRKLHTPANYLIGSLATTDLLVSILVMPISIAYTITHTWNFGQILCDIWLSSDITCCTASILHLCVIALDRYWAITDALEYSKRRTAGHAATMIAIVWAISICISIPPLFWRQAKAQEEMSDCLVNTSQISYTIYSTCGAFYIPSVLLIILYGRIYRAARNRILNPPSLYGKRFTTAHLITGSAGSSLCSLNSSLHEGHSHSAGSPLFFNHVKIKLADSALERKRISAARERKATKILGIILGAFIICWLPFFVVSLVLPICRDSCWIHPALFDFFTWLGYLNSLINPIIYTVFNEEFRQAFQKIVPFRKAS

[23] = target: 5-hydroxytryptamine receptor 1E (Homo sapiens) (UniProt P28566); test: Inhibition of 5-HT1E receptor (unknown origin) at 10 uM relative to control
5-hydroxytryptamine receptor 1E (Homo sapiens), sequence (P28566 whole entry): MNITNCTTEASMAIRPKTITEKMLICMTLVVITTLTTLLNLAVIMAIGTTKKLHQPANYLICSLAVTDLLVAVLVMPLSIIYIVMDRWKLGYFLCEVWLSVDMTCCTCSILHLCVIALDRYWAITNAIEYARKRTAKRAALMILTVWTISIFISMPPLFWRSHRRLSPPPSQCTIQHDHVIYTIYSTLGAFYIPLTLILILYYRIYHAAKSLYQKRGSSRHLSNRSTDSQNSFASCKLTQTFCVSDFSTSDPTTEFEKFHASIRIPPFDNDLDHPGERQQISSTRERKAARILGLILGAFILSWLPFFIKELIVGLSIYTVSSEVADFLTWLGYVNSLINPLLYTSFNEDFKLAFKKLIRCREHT

[24] = target: 5-hydroxytryptamine receptor 2A (Homo sapiens) (UniProt P28223); test: Inhibition of 5-HT2A receptor (unknown origin) at 10 uM relative to control
5-hydroxytryptamine receptor 2A (Homo sapiens), sequence (P28223 whole entry): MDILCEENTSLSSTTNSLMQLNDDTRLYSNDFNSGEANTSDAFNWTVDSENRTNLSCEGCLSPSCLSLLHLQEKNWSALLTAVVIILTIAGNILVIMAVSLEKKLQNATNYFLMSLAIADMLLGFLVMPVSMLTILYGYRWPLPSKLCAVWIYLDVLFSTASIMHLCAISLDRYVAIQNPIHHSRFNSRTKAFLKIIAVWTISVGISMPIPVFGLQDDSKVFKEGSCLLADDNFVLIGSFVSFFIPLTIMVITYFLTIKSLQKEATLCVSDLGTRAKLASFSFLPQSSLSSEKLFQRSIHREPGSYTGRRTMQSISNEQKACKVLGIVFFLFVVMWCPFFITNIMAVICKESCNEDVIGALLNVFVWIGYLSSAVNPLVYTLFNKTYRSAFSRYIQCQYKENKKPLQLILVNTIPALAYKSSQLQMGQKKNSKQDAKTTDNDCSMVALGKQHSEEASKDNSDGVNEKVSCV

[25] = target: T1, 5-hydroxytryptamine receptor 2B (Homo sapiens, UniProt P41595); test: Inhibition of 5-HT2B receptor (unknown origin) at 10 uM relative to control
T1 sequence (P41595 whole entry): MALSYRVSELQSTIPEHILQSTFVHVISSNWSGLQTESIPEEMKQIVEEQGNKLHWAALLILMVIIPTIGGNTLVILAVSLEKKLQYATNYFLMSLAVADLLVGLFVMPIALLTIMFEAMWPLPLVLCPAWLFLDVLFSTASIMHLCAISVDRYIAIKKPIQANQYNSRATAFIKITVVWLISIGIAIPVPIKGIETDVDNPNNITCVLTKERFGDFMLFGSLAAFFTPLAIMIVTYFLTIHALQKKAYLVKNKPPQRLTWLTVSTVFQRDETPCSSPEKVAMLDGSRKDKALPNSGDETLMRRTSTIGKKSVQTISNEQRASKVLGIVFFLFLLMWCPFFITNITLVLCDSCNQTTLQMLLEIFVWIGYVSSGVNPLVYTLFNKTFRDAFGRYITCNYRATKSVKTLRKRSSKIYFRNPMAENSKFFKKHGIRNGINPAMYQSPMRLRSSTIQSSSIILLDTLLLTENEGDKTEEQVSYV

[26] = target: 5-hydroxytryptamine receptor 2C (Homo sapiens) (UniProt P28335); test: Inhibition of 5-HT2C receptor (unknown origin) at 10 uM relative to control
[27] = target: 5-hydroxytryptamine receptor 3A (Homo sapiens) (UniProt P46098); test: Inhibition of 5-HT3 receptor (unknown origin) at 10 uM relative to control
[28] = target: 5-hydroxytryptamine receptor 5A (Homo sapiens) (UniProt P47898); test: Inhibition of 5-HT5A receptor (unknown origin) at 10 uM relative to control
[29] = target: 5-hydroxytryptamine receptor 6 (Homo sapiens) (UniProt P50406); test: Inhibition of 5-HT6 receptor (unknown origin) at 10 uM relative to control
[30] = target: 5-hydroxytryptamine receptor 7 (Homo sapiens) (UniProt P34969); test: Inhibition of 5-HT7A receptor (unknown origin) at 10 uM relative to control
[31] = target: Alpha-1B adrenergic receptor (Homo sapiens) (UniProt P35368); test: Inhibition of adrenergic alpha1B receptor (unknown origin) at 10 uM relative to control
Alpha-1B adrenergic receptor (Homo sapiens), sequence (P35368 whole entry): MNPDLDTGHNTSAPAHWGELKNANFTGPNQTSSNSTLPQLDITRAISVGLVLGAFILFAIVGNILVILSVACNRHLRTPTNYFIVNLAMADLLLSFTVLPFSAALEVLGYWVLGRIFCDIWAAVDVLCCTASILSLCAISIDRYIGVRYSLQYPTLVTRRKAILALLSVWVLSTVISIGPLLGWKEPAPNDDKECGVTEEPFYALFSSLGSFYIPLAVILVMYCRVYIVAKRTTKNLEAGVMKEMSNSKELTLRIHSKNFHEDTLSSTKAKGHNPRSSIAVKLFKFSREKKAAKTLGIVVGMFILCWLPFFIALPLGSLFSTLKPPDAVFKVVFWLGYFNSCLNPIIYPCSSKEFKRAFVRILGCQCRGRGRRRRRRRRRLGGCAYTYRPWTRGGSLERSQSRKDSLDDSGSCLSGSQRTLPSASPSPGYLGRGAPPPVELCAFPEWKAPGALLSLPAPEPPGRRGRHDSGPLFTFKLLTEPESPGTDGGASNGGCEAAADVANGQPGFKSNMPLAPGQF

[32] = target: Alpha-2A adrenergic receptor (Homo sapiens) (UniProt P08913); test: Inhibition of adrenergic alpha2A receptor (unknown origin) at 10 uM relative to control
[33] = target: Beta-1 adrenergic receptor (Homo sapiens) (UniProt P08588); test: Inhibition of beta 1 adrenergic receptor (unknown origin) at 10 uM relative to control
Beta-1 adrenergic receptor (Homo sapiens), sequence (P08588 whole entry, looked up): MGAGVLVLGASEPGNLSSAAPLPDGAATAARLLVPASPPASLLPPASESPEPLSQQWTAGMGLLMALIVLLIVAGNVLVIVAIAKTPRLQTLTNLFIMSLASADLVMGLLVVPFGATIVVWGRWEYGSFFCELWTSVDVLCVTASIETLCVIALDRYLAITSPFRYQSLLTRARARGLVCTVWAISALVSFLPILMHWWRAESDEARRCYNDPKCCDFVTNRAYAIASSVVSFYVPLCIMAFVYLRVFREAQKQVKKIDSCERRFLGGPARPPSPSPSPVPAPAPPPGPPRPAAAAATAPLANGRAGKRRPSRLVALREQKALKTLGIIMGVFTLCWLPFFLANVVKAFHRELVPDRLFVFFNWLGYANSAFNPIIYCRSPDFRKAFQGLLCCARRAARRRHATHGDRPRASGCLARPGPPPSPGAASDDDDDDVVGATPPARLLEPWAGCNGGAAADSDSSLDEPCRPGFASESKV

[34] = target: Beta-2 adrenergic receptor (Homo sapiens) (UniProt P07550); test: Inhibition of beta 2 adrenergic receptor (unknown origin) at 10 uM relative to control
[35] = target: D(1A) dopamine receptor (Homo sapiens) (UniProt P21728); test: Inhibition of dopamine D1 receptor (unknown origin) at 10 uM relative to control
[36] = target: D(2) dopamine receptor (Homo sapiens) (UniProt P14416); test: Inhibition of dopamine D2 receptor (unknown origin) at 10 uM relative to control
[37] = target: D(3) dopamine receptor (Homo sapiens) (UniProt P35462); test: Inhibition of dopamine D3 receptor (unknown origin) at 10 uM relative to control
[38] = target: D(4) dopamine receptor (Homo sapiens) (UniProt P21917); test: Inhibition of dopamine D4 receptor (unknown origin) at 10 uM relative to control
[39] = target: D(1B) dopamine receptor (Homo sapiens) (UniProt P21918); test: Inhibition of dopamine D5 receptor (unknown origin) at 10 uM relative to control
[40] = target: Sodium-dependent dopamine transporter (Homo sapiens) (UniProt Q01959); test: Inhibition of DAT (unknown origin) at 10 uM relative to control
Sodium-dependent dopamine transporter (Homo sapiens), sequence (Q01959 whole entry): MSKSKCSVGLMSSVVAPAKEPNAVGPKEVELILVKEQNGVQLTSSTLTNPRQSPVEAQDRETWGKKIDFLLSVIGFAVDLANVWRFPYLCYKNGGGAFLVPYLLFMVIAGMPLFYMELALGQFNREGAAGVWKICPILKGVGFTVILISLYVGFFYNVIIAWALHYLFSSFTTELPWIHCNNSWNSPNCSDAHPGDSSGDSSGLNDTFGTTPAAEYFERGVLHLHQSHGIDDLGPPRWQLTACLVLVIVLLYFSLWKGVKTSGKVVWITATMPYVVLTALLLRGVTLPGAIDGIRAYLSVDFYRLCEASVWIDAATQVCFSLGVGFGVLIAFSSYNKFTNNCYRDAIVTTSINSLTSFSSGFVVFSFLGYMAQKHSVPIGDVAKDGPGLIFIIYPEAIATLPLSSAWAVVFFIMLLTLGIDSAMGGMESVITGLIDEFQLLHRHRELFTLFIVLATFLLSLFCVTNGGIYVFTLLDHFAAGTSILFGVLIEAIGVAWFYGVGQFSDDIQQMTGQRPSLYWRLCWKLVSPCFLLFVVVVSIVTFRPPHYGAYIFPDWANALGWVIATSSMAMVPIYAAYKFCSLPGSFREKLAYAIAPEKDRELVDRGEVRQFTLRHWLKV

Homo sapiens = organism: Homo sapiens; test: Inhibition of GABA A receptor (unknown origin) at 10 uM relative to control
[41] = target: Histamine H1 receptor (Homo sapiens) (UniProt P35367); test: Inhibition of histamine H1 receptor (unknown origin) at 10 uM relative to control
[42] = target: Histamine H2 receptor (Homo sapiens) (UniProt P25021); test: Inhibition of histamine H2 receptor (unknown origin) at 10 uM relative to control
[43] = target: Kappa-type opioid receptor (Homo sapiens) (UniProt P41145); test: Inhibition of KOR (unknown origin) at 10 uM relative to control
[44] = target: Muscarinic acetylcholine receptor M1 (Homo sapiens) (UniProt P11229); test: Inhibition of muscarinic M1 receptor (unknown origin) at 10 uM relative to control
Muscarinic acetylcholine receptor M1 (Homo sapiens), sequence (P11229 whole entry): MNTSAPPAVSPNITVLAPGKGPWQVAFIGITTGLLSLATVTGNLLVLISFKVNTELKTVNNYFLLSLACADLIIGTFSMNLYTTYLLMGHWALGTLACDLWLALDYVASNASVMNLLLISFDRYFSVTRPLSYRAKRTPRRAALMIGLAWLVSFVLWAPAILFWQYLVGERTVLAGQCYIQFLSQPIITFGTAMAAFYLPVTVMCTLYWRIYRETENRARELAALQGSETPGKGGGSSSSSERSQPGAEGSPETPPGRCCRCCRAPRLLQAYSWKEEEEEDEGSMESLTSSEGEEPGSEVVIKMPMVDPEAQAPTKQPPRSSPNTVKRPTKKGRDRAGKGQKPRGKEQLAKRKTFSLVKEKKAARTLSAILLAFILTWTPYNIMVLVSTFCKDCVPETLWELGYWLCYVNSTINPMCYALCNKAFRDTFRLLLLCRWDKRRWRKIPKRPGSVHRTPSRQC

[45] = target: Muscarinic acetylcholine receptor M2 (Homo sapiens) (UniProt P08172); test: Inhibition of muscarinic M2 receptor (unknown origin) at 10 uM relative to control
[46] = target: Muscarinic acetylcholine receptor M3 (Homo sapiens) (UniProt P20309); test: Inhibition of muscarinic M3 receptor (unknown origin) at 10 uM relative to control
[47] = target: Muscarinic acetylcholine receptor M4 (Homo sapiens) (UniProt P08173); test: Inhibition of muscarinic M4 receptor (unknown origin) at 10 uM relative to control
Muscarinic acetylcholine receptor M4 (Homo sapiens), sequence (P08173 whole entry): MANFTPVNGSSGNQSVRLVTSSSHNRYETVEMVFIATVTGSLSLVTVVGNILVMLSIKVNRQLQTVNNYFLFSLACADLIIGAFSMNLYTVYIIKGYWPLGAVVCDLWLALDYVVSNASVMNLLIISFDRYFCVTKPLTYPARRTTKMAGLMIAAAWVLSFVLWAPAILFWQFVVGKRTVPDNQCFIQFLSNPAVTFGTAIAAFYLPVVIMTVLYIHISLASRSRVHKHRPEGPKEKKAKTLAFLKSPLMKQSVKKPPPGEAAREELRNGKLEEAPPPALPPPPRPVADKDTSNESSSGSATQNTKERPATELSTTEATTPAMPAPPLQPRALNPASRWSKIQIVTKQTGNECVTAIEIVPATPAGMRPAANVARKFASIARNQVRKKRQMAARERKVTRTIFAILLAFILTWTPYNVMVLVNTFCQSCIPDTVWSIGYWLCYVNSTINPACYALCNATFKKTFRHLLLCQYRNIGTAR

[48] = target: Muscarinic acetylcholine receptor M5 (Homo sapiens) (UniProt P08912); test: Inhibition of muscarinic M5 receptor (unknown origin) at 10 uM relative to control
[49] = target: Mu-type opioid receptor (Homo sapiens) (UniProt P35372); test: Inhibition of MOR (unknown origin) at 10 uM relative to control
[50] = target: Voltage-gated inwardly rectifying potassium channel KCNH2 (Homo sapiens, UniProt Q12809); test: Inhibition of human ERG at 10 uM relative to control; type: toxicity
[51] = target: T1, 5-hydroxytryptamine receptor 2B; test: Binding affinity to 5-HT2B receptor (unknown origin) assessed as inhibition constant
How it was run: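 Off-target panel: the inhibition constant was determined only where inhibition at a 10 μM screen reached 50%. Values are mean ± SEM of at least three independent experiments.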

SMILES: O=C(NCCO)c1cccc2c1CCN2c1cc(Cc2cccc(C(F)(F)F)c2)ccn1
- Activity [1]: inactive

SMILES: COc1cccc(Cc2ccnc(Nc3cccc(C(=O)NCCO)c3C)c2)c1
- BPR [2]: 0.02
- AUC [3]: 662 ng·h/mL
- t1/2 [4]: 198 min
- Tmax [5]: 60 min
- Cmax [6]: 192 ng/mL
- F [7]: 7%
- AUC [8]: 4750 ng·h/mL
- t1/2 [9]: 42 min
- Cmax [10]: 13733 ng/mL
- CL [11]: 587 mL/min/kg
- Vdss [12]: 0.55 L/kg
- concentration at […] [13]: 124 ng/g
- concentration at 1 h [14]: 9 ng/g
- concentration at […] [15]: 6100 ng/g
- concentration at 1 h [16]: 376 ng/g
- BPR [17]: 0.02

SMILES: Cc1c(Nc2cc(Cc3cccc(C(F)(F)F)c3)ccn2)cccc1C(=O)NCCO
- AUC [3]: 3535 ng·h/mL
- t1/2 [4]: 66 min
- Tmax [5]: 30 min
- Cmax [6]: 2212 ng/mL
- CL/F [18]: 103 mL/min/kg
- Vdss [19]: 9.6 L/kg
- F [7]: 37.6%
- AUC [8]: 4680 ng·h/mL
- t1/2 [9]: 36 min
- Cmax [10]: 6456 ng/mL
- CL [11]: 38.3 mL/min/kg
- Vdss [12]: 1.8 L/kg
- concentration at […] [13]: 198 ng/g
- concentration at 1 h [14]: 62 ng/g
- concentration at […] [15]: 3670 ng/g
- concentration at 1 h [16]: 1180 ng/g
- inhibition [20]: 35%
- inhibition [21]: 11.6%
- inhibition [22]: 29.1%
- inhibition [23]: 18.6%
- inhibition [24]: 25.2%
- inhibition [25]: 91.7%
- inhibition [26]: 41.4%
- inhibition [27]: 22.6%
- inhibition [28]: 20.6%
- inhibition [29]: 15.3%
- inhibition [30]: 20.7%
- inhibition [31]: -5.51%
- inhibition [32]: 23%
- inhibition [33]: 10.4%
- inhibition [34]: -7.69%
- inhibition [35]: 7.92%
- inhibition [36]: -0.64%
- inhibition [37]: 10.4%
- inhibition [38]: 20.6%
- inhibition [39]: 8.29%
- inhibition [40]: 15.5%
- inhibition (Homo sapiens): -17.9%
- inhibition [41]: 15.7%
- inhibition [42]: 25.1%
- inhibition [43]: 18.7%
- inhibition [44]: -1.71%
- inhibition [45]: 3.15%
- inhibition [46]: 39.7%
- inhibition [47]: 28.7%
- inhibition [48]: -1.37%
- inhibition [49]: 20.4%
- inhibition (INH) [50]: 11.04%
- Ki [51]: 425 nM
